Assay results published in ChEMBL document CHEMBL1121955, “Cardenolide analogues. 14. Synthesis and biological activity of glucosides of C17 beta-modified derivatives of digitoxigenin” (J Med Chem, 1982).
Active and inactive are the calls of the source.

Columns and labels:
[1] = species: Cavia porcellus; experiment: The dose producing 75% increase in contractility in guinea pig atria; format: functional
Method in brief: (§1)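 Isolated guinea pig left atria were equilibrated 1 h, set to 1 g resting tension, and paced with 10-ms rectangular pulses at 90/min, 20% above threshold (minimum 5 V). Cumulative doses in propylene glycol/water (7:3) were added at 30-min intervals or 5 min after maximum effect. Isometric force change was referenced to control atria. At least nine replicate curves were fitted, and ΔF75 was read from the pooled fitted curve.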

[2] = species: Cavia porcellus; experiment: Binding affinity against digitalis receptor was determined relative to digitoxigenin
[3] = species: Cavia porcellus; experiment: The dose producing 75% increase in contractility in guinea pig atria
[4] = species: Cavia porcellus; experiment: Relative potency of compound to Digitalis receptor was determined to that of digitoxigenin; Inactive
[5] = species: Cavia porcellus; experiment: The dose producing 75% increase in contractility in guinea pig atria; Inactive; format: functional; method in brief: as §1

C[C@]12CC[C@H](O[C@@H]3O[C@H](CO)[C@@H](O)[C@H](O)[C@H]3O)C[C@@H]1CC[C@@H]1[C@@H]2CC[C@]2(C)[C@@H](/C=C/C#N)CC[C@@]12O
Delta F75 [1]: 6.9e-07 M l-1

CC(=O)/C=C/[C@H]1CC[C@]2(O)[C@@H]3CCC4C[C@@H](O)CC[C@]4(C)[C@H]3CC[C@]12C (some centres not stated)
Delta F75 [1]: 5.6e-06 M l-1

CC(C)OC(=O)/C=C/[C@H]1CC[C@@]2(O)[C@@H]3CC[C@H]4C[C@@H](O[C@@H]5O[C@H](CO)[C@@H](O)[C@H](O)[C@H]5O)CC[C@]4(C)[C@H]3CC[C@]12C
Delta F75 [1]: 1.5e-05 M l-1

C[C@]12CC[C@H](O)C[C@H]1CC[C@@H]1[C@@H]2CC[C@]2(C)[C@@H](/C=C/C(N)=O)CC[C@]12O
Delta F75 [1]: <20 M l-1 | Relative potency [2]: < 0.01

COC(=O)/C=C/[C@H]1CC[C@@]2(O)[C@@H]3CC[C@H]4C[C@@H](O[C@@H]5O[C@H](CO)[C@@H](O)[C@H](O)[C@H]5O)CC[C@]4(C)[C@H]3CC[C@]12C
Delta F75 [1]: 1.5e-06 M l-1

C[C@@H]1O[C@@H](O[C@H]2C[C@@H](O)[C@]3(CO)[C@H]4[C@H](O)C[C@]5(C)[C@@H](C6=CC(=O)OC6)CC[C@]5(O)[C@@H]4CC[C@]3(O)C2)[C@H](O)[C@H](O)[C@H]1O [OUABAIN]
Delta F75 [3]: 2.9e-07 M l-1

CCCOC(=O)/C=C/[C@H]1CC[C@@]2(O)[C@@H]3CC[C@H]4C[C@@H](O[C@@H]5O[C@H](CO)[C@@H](O)[C@H](O)[C@H]5O)CC[C@]4(C)[C@H]3CC[C@]12C
Delta F75 [1]: 1.1e-05 M l-1

CC(C)COC(=O)/C=C/[C@H]1CC[C@@]2(O)[C@@H]3CC[C@H]4C[C@@H](O[C@@H]5O[C@H](CO)[C@@H](O)[C@H](O)[C@H]5O)CC[C@]4(C)[C@H]3CC[C@]12C
Delta F75 [1]: 6.3e-05 M l-1

C[C@]12CC[C@H](O)CC1CC[C@@H]1[C@@H]2CC[C@]2(C)[C@@H](/C=C/C#N)CC[C@]12O (some centres not stated)
Delta F75 [1]: 1.6e-06 M l-1 | Relative potency [2]: 0.69

C[C@H]1O[C@@H](O[C@H]2[C@@H](O)C[C@H](O[C@H]3[C@@H](O)C[C@H](O[C@H]4CC[C@@]5(C)[C@H](CC[C@@H]6[C@@H]5C[C@@H](O)[C@]5(C)[C@@H](C7=CC(=O)OC7)CC[C@]65O)C4)O[C@@H]3C)O[C@@H]2C)C[C@H](O)[C@@H]1O [DIGOXIN]
Delta F75 [1]: 6.6e-07 M l-1

C[C@H]1O[C@@H](O[C@H]2[C@@H](O)C[C@H](O[C@H]3[C@@H](O)C[C@H](O[C@H]4CC[C@@]5(C)[C@H](CC[C@@H]6[C@@H]5CC[C@]5(C)[C@@H](C7=CC(=O)OC7)CC[C@]65O)C4)O[C@@H]3C)O[C@@H]2C)C[C@H](O)[C@@H]1O [DIGITOXIN]
Delta F75 [1]: 1.6e-07 M l-1

CC(=O)/C=C/[C@H]1CC[C@@]2(O)[C@@H]3CC[C@H]4C[C@@H](O[C@@H]5O[C@H](CO)[C@@H](O)[C@H](O)[C@H]5O)CC[C@]4(C)[C@H]3CC[C@]12C
Delta F75 [1]: 3.1e-06 M l-1

COC(=O)/C=C/[C@H]1CC[C@]2(O)[C@@H]3CCC4C[C@@H](O)CC[C@]4(C)[C@H]3CC[C@]12C (some centres not stated)
Delta F75 [1]: 3.8e-06 M l-1 | Relative potency [2]: 0.29

CCCCOC(=O)/C=C/[C@H]1CC[C@@]2(O)[C@@H]3CC[C@H]4C[C@@H](O[C@@H]5O[C@H](CO)[C@@H](O)[C@H](O)[C@H]5O)CC[C@]4(C)[C@H]3CC[C@]12C
Delta F75 [1]: 6.9e-05 M l-1

C[C@]12CC[C@H](O)CC1CC[C@@H]1[C@@H]2CC[C@]2(C)[C@@H](/C=C/C(=O)O)CC[C@]12O (some centres not stated)
Relative potency [4]: inactive | Delta F75 [5]: inactive

CCOC(=O)/C=C/[C@H]1CC[C@@]2(O)[C@@H]3CC[C@H]4C[C@@H](O[C@@H]5O[C@H](CO)[C@@H](O)[C@H](O)[C@H]5O)CC[C@]4(C)[C@H]3CC[C@]12C
Delta F75 [1]: 6.2e-06 M l-1

C[C@]12CC[C@H](O)C[C@H]1CC[C@@H]1[C@@H]2CC[C@]2(C)[C@@H](C3=CC(=O)OC3)CC[C@]12O [DIGITOXIGENIN]
Relative potency [2]: 1 | Delta F75 [3]: 1.1e-06 M l-1
